For 2 molecules, Activity results are on record in ChEMBL document CHEMBL3044563, “Alternethanoxins A and B, polycyclic ethanones produced by Alternaria sonchi , potential mycoherbicides for Sonchus arvensis biocontrol” (2009).

The source made the active and inactive calls. No cut-off for these calls is given here.

One assay deals with Escherichia coli. Nature of the assay: Antibacterial activity against Escherichia coli at 100 ug/disk. It counts as functional, organism-based. The procedure, abridged:
(§1)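 Test organisms were S. cerevisiae (antifungal) and X. campestris, E. coli and B. subtilis (antibacterial). Compound applied to a disk at 100 μg per disk, following a previously described disk method.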

In assay [1] the test system is Sonchus arvensis. Nature of the assay: Phytotoxicity against Sonchus arvensis (field sow-thistle) assessed as necrotic lesion diameter at 4 mg/mL at 24 degC measured after 2 days by leaf disk-puncture assay. It counts as functional. The procedure, abridged:
(§2)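 Plants were raised in a greenhouse from underground shoot pieces or seeds. 10 mm disks were cut with a cork borer from well-expanded leaves, laid on moist filter paper and punctured centrally with a needle. Compound was predissolved in EtOH and diluted with water (final 5% v/v EtOH), and a 10 μL droplet was applied. Disks were incubated at 24 °C under a 12 h photoperiod, and necrotic lesion diameter (mm) was measured after 2 days.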

Another assay deals with Xanthomonas campestris. Nature of the assay: Antibacterial activity against Xanthomonas campestris at 100 ug/disk. It counts as functional, organism-based. The procedure, abridged:
as §1

Assay [2] has as its system Sonchus arvensis. Nature of the assay: Phytotoxicity against Sonchus arvensis (field sow-thistle) assessed as necrotic lesions at 2 mg/mL at 24 degC measured after 2 days by leaf disk-puncture assay. It counts as functional. Summed up:
as §2

Another assay has as its system Aegopodium podagraria. Nature of the assay: Phytotoxicity against Aegopodium podagraria (bishop's weed) assessed as necrotic lesion diameter at 2 mg/mL at 24 degC measured after 2 days by leaf disk-puncture assay. It counts as functional. The procedure, abridged: as §2
For a further assay, the system named is Phleum pratense. Nature of the assay: Phytotoxicity against Phleum pratense (timothy grass) assessed as necrotic lesion diameter at 2 mg/mL at 24 degC measured after 2 days by leaf disk-puncture assay. The class given is functional. Summed up:
as §2

The next assay concerns Bacillus subtilis. Nature of the assay: Antibacterial activity against Bacillus subtilis at 100 ug/disk. It counts as functional, organism-based. Summed up:
as §1

The subject of another assay is Convolvulus arvensis. Nature of the assay: Phytotoxicity against Convolvulus arvensis assessed as necrotic lesion diameter at 2 mg/mL at 24 degC measured after 2 days by leaf disk-puncture assay. It counts as functional. The procedure, abridged: as §2
The subject of the next assay is Cirsium arvense. Nature of the assay: Phytotoxicity against Cirsium arvense (Canada thistle) assessed as necrotic lesion diameter at 2 mg/mL at 24 degC measured after 2 days by leaf disk-puncture assay. The class given is functional. Summed up: as §2
The test system of the next assay is Elymus repens. Nature of the assay: Phytotoxicity against Elymus repens (couch grass) assessed as necrotic lesion diameter at 2 mg/mL at 24 degC measured after 2 days by leaf disk-puncture assay. The class given is functional. The procedure, abridged: as §2
A further assay relates to Amaranthus retroflexus. Nature of the assay: Phytotoxicity against Amaranthus rethroflexus assessed as necrotic lesion diameter at 2 mg/mL at 24 degC measured after 2 days by leaf disk-puncture assay. The class given is functional. Summed up:
as §2

The subject of a further assay is Calendula officinalis. Nature of the assay: Phytotoxicity against Calendula officinalis assessed as necrotic lesion diameter at 2 mg/mL at 24 degC measured after 2 days by leaf disk-puncture assay. It counts as functional. The procedure, abridged:
as §2

For another assay, the system named is Saccharomyces cerevisiae. Nature of the assay: Antifungal activity against Saccharomyces cerevisiae at 100 ug/disk. It counts as functional, organism-based. The procedure, abridged:
as §1

The subject of another assay is Taraxacum officinale. Nature of the assay: Phytotoxicity against Taraxacum officinale (dandelion) assessed as necrotic lesion diameter at 2 mg/mL at 24 degC measured after 2 days by leaf disk-puncture assay. It counts as functional. Summed up:
as §2

Assay [3] relates to Sonchus arvensis. Nature of the assay: Phytotoxicity against Sonchus arvensis (field sow-thistle) assessed as necrotic lesions at 1 mg/mL at 24 degC measured after 2 days by leaf disk-puncture assay. The class given is functional. The procedure, abridged: as §2

As to `COc1ccc2oc3c(C(C)=O)cc(O)c4c3c2c1[C@@H](O)O4` [ALTERNETHANOXIN B], the result with Escherichia coli, in the assay on Xanthomonas campestris, with Bacillus subtilis and with Saccharomyces cerevisiae was inactive. Also, the Activity with Sonchus arvensis [1] worked out at 2 mm; in the assay with Aegopodium podagraria, 1 mm; with Phleum pratense, 1 mm; in the assay on Convolvulus arvensis it was 1 mm; in the assay on Cirsium arvense, 1 mm; in the assay on Elymus repens, 1 mm. The Activity in the assay with Amaranthus retroflexus, in the assay with Calendula officinalis and with Taraxacum officinale was 1 mm in each case. Further, the outcome with Sonchus arvensis [2] was Active.

In the case of `COc1cccc2c1[C@H](O)Oc1c(O)cc(C(C)=O)c(O)c1-2` [ALTERNETHANOXIN A], the outcome in the assay on Escherichia coli, in the assay with Xanthomonas campestris, in the assay with Bacillus subtilis and in the assay on Saccharomyces cerevisiae was inactive. Further, the Activity is reported as 4 mm with Sonchus arvensis [1]; 1 mm in the assay on Aegopodium podagraria; 1 mm in the assay with Phleum pratense; 1 mm in the assay with Convolvulus arvensis; 1 mm in the assay with Cirsium arvense; 1 mm in the assay on Elymus repens. The Activity in the assay on Amaranthus retroflexus, with Calendula officinalis and in the assay on Taraxacum officinale was 1 mm in each case. Besides, the result in the assay on Sonchus arvensis [3] was Active.
